Screening results: PubChem BioAssay, Broad Institute
In the library only some 3% were active in any assay of this set; here they are far more common.
XiGFP reactiv = activators of X-chromosome reactivation in mouse fibroblasts; XiGFP mouse fibroblasts, % GFP-positive cells imaging, 3 d; cells co-treated with 5-aza-dC sensitizer; scaled so ellipticine positive control = 100%; activation, % at 7.58 µM; 0.055% of 360,000 active;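 active = mean normalized replicate activation at least 10% and every replicate at or above 10%; inconclusive = only one of the two criteria met; inactive = mean below 10% and not all replicates reach 10%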;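 also: 0% = median of on-plate neutral control wells and 100% = ellipticine 6 µM median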
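material = 68-5-11 XiGFP fibroblast line | medium = DMEM plus 5-aza-dC sensitizer | schedule = 3 days compound exposure | benchmarks = positive control ellipticine, 6 µM final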
esBAF inh = SWI/SNF esBAF complex inhibition | mouse ES cells, Bmi1-luciferase knock-in reporter, 24 h; 100% = twice the neutral-well signal | reporter increase, % at 12.5 µM | 2% of 350,000 active | AID 602393; in the data active = activation above about 40%; inconclusive = no clear call, values can overlap the other calls;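 also: 0% = median of the plate's neutral control wells and 100% = double that signal; a rise in the Bmi1 reporter signal indicates esBAF inhibition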
Wnt bcat act = activates Wnt/beta-catenin signaling in a reporter cell assay | 1.2% of 300,000 active | activator, plate reader | activation, % at 9.35 µM | AID 743398; in the data active = activation above about 30%, passing the limit was not always enough; inconclusive = no clear call, values can overlap the other calls;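 also: 0% = neutral control wells and 100% = positive control wells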
Casp6 inh = blocks human caspase-6 cleavage activity | P55212 | purified caspase-6, Z-VEID-R110 cleavage fluorescence | inhibition, % at 12.5 µM | 0.53% of 350,000 active;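 active = mean inhibition across replicates at least about 35%, with every replicate also reaching that limit, limit read from the data; inconclusive = only one of the two criteria met; inactive = neither criterion met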;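 also: 0% = median of neutral control wells and 100% = no fluorescence left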
Target sequence (P55212 24-179 limits assumed): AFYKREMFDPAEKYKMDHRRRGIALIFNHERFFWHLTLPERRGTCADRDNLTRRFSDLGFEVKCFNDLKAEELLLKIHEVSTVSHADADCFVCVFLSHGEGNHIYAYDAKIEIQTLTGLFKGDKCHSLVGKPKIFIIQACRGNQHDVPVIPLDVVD
Target sequence (P55212 194-293 limits assumed): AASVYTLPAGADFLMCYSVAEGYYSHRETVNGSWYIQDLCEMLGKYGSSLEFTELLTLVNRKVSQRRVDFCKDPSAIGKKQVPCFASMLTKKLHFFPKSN
NSD2 inh = blocks human histone methyltransferase NSD2; O96028; NSD2 peptide methylation, AlphaScreen, 120 min; inhibition, % at 12.5 µM; 0.54% of 310,000 active; in the data active = inhibition above about 50%
MITF act = increases MITF-driven TRPM1 promoter luciferase signal; SK-MEL-5 TRPM1-promoter luciferase, 24 h; % of positive control, neutral wells = 0; activation, % at 12.5 µM; 0.75% of 300,000 active;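 active = mean activation of at least 80% with every replicate also reaching 80%; inconclusive = mean reaches 80% but some replicate falls short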;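 also: 0% = neutral control wells and 100% = parthenolide positive control wells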
* marks the source's active call; other numbers are inactive results; ? = inconclusive; . = not tested or not shown.

SMILES	XiGFP reactiv	esBAF inh	Wnt bcat act	Casp6 inh	NSD2 inh	MITF act
CCCc1cn(CC[C@@H]2CC[C@H](NC(=O)C3CCC3)[C@@H](CO)O2)nn1	0	4	.	2	.	.
CC(C)(C)c1nnc(N/N=C/c2cc(Br)ccc2O)n(N)c1=O	0	.	33*	.	-5	-67
N#Cc1cc2c(nc1SCc1ccccc1)CCC2	.	.	.	.	1	.
O=C(NCc1ccccc1)C1Cc2ccccc2CN1C(=O)c1ccco1 (centres undefined)	0	-3	-2	.	0	-1
O=C(c1ccc(Cl)c(S(=O)(=O)N2CCCC2)c1)N1CCCCC1	0	.	18	-28	1	-5
CCC(=O)N1C[C@@H](C)[C@@H](OC)CN(C)C(=O)c2ccc(NC(=O)C3CC3)cc2OC[C@H]1C	7	2	.	4	.	.
COc1ccc(/C(N)=N/OC(=O)c2ccc3c(c2)OCO3)cc1	0	.	.	0	1	35
CC(C)CN1C(=O)c2ccc(NC(=O)c3ccccc3F)cc2C1=O	.	47*	.	.	-6	69
CCN1CCN(Cc2ccccc2NC(=O)Nc2ccc(C)cc2)CC1	.	43*	.	.	0	76
O=C(C[C@H]1CC[C@@H](NC(=O)NC2CCCCC2)[C@@H](CO)O1)NCc1ccccc1	0	-3	.	-1	.	.
COCC(=O)Nc1ccc2c(c1)OC[C@H](C)N(Cc1ccccc1OC)C[C@H](C)[C@@H](OC)CN(C)C2=O	0	.	.	1	.	.
O=C(C[C@H]1C[C@@H]2c3cc(NC(=O)Nc4ccc(F)cc4)ccc3O[C@@H]2[C@@H](CO)O1)NC1CCCCC1	0	13	.	.	.	.
COc1cc(C2Nc3ccccc3C(=O)N2c2ccc(Cl)cc2)c(Cl)cc1OCC(=O)O (centres undefined)	1	.	48*	.	-3	71
Cc1nn(C(=O)c2cc3sccc3[nH]2)c(C)c1C	.	84*	2	-3	1	45
CC(Sc1nc2ccccc2c(=O)n1C)C(=O)Nc1ccc2c(c1)OCCO2 (centres undefined)	-1	-12	-5	-4	-2	-19
COC(=O)c1cccc(-n2c(C)cc(/C=C3\SC(=O)NC3=O)c2C)c1	0	45*	-3	8	22	.
COC(=O)C[C@H]1CC[C@@H](NC(=O)Nc2ccc(C(F)(F)F)cc2)[C@H](CO)O1	0	1	.	-1	.	.
CCc1cccc2c(C(=O)COC(=O)c3ccc(O)cc3)c[nH]c12	0	49*	3	-2	2	11
CCCc1cc(=O)n2[nH]c(-c3cccc(Br)c3)cc2n1	0	52*	7	-1	-5	.
O=C(O)C1Nc2c(O)cccc2C2C=CCC12 (centres undefined)	0	.	-1	92*	26	1
CC(C)S(=O)(=O)N1CCCC(c2cc(C(=O)Nc3ccc(F)c(Cl)c3)no2)C1 (centres undefined)	0	48*	32*	-2	-2	.
O=C(COc1ccccc1C(=O)c1cnn(-c2ccccc2)c1)Nc1ccccc1	0	49*	?	1	6	64
CCCC(=O)Nc1ccc(C(=O)Nc2cccc(OC)c2)cc1	0	.	21	-2	-1	25
O=C(Nc1ncccc1O)c1ccc(Oc2ccccc2)cc1	0	-1	37*	2	8	47
Cc1ccc(Cn2c(/C=C/c3ccco3)nc3ccccc32)cc1	0	.	.	.	2	32
SMILES	XiGFP reactiv	esBAF inh	Wnt bcat act	Casp6 inh	NSD2 inh	MITF act
COc1cc(C(=O)Nc2ccc(C(C)=O)cc2)c(Br)c(OC)c1OC	0	48*	23	.	-1	51
COc1ccc(/C=N/NC(=O)c2nn(-c3ccc(Cl)cc3)c(=O)c3c(N)scc23)cc1	.	1	.	.	2	.
CCN1CCN(c2cc3c(nn2)Oc2ccccc2N3C)CC1	0	.	.	.	12	82*
COc1cccc(NC(=O)N[C@@H]2C=C[C@H](CC(=O)N3CCN(C)CC3)O[C@H]2CO)c1	0	-3	.	-1	.	.
CCCNC(=O)c1oc2ccc3c(c2c1C)C=CC(C)(C)O3	0	56*	38*	3	11	105*
O=[N+]([O-])c1cccc(-c2ccc(SCc3ccccn3)nn2)c1	0	42*	-1	-3	.	75
CN(C)c1ccc(C(=O)Nc2cccc(S(=O)(=O)NC3=NCCCCC3)c2)cc1	1	62*	-3	2	1	9
